The values below come from PubChem BioAssay.

The other results are listed elsewhere or left out. Values without a mark were called inactive.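 Rule for the calls: active = mean percent activation of the reporter above a cutoff set as the average over tested compounds plus their standard deviation; inactive = the rest.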

Sequence of Oxysterols receptor LXR-beta (Homo sapiens) (P55055 whole entry, looked up, the tested form may be a part): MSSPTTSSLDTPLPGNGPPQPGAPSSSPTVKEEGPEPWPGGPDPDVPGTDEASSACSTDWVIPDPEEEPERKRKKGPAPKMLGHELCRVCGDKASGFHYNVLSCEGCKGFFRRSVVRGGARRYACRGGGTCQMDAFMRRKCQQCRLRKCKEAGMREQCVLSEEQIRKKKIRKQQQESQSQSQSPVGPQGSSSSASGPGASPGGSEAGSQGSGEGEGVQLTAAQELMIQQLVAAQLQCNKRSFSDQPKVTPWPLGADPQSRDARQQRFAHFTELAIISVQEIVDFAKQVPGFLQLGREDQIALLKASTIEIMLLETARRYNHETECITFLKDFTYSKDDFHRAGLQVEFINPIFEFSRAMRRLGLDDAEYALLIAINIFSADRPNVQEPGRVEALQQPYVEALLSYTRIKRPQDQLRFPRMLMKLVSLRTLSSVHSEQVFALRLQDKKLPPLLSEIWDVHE

The test concerns the target Oxysterols receptor LXR-beta (Homo sapiens) (UniProt P55055). Kind of test: LXR agonists, Gal4 luciferase reporter, confirmation, counter-screen for hcDAF-12 agonist project, cell-based, luminescence, HEK293, H. contortus campaign (AID 743027). Conditions: HEK293 Gal4-LXR tk-luc reporter, 24 h, at 6.8 µM, active compounds read high, normalized: DMSO 0%, positive control 100%. The essentials:
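Assay system: HEK293 Gal4-LXR luciferase reporter cells; schedule: one-day compound treatment at 37 °C; signal: One-Glo luciferase luminescence; control set: DMSO and positive control; replicates: triplicate wells per compound; doses: 6.8 µM single dose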
Take `C/C(=N/NC(=S)Nc1ccccc1)c1ccc2c(c1)OCO2`: the activation was 0.01%. For `CCCCN(C)C(=O)c1ccc2c(c1)N(CC)C(=O)c1ccccc1S2(=O)=O` the value was -0.28%; for `Cc1cccnc1NC(=O)Cn1c(=O)oc2ccccc21`, -0.23%; for `COc1ccc(C2CC(c3cccs3)=Nc3ccccc3S2)cc1OC` (stereo not drawn), -0.03%.

For `Cc1ccc(S(=O)(=O)Nc2nc3ccccc3nc2N2CCc3ccccc3C2)cc1`, the activation was 0.14%. As for `Fc1ccc2nc(Nc3nc4c(s3)CCCC4)sc2c1`, the activation was 1.24%. As for `CC(C)(C)OC(=O)N/N=C/c1ccc(C(=O)O)cc1`, the activation was -0.15%.

`O=C(CSC(=S)N1CCOCC1)c1ccccc1`: the activation was 1%. Consider `COc1ccc(Nc2nc(-c3ccccc3)cs2)cc1`, for which the activation was 1.88%. Regarding `CC(=O)N1CCN(c2ccccc2NC(=S)NC(=O)c2cc3ccccc3o2)CC1`, the activation was -0.28%. The value for `Cc1ccc(C(=O)O/N=C(\N)c2ccccn2)cc1Cl` was 1.52%; that for `O=C(Oc1ccc([N+](=O)[O-])cc1)c1ccc2ccccc2n1` was -0.2%; that for `Cc1cccc(Nc2nc(-c3ccccc3)cs2)n1` was 1.85%. As to `CCCc1cc(C(=O)Nc2ccc(Cl)cn2)cs1`, the activation is 1.33%. Regarding `NC(=O)Nc1ccccc1C(=O)NCCc1ccccc1`, the activation was 0.34%.

For the compound `O=C(N/N=C\C1CC=CCC1)c1ccc(Br)o1` (stereo not drawn), the activation is -0.16%. As for `Cc1nn(CCOc2ccccc2)c(=O)n1-c1ccccc1F`, the activation was 0.49%. For `CCc1ccc(NC(=O)N2CCc3ccccc3C2)cc1`, the activation was 0.65%.
